# Measured values: ChEMBL document CHEMBL1151946, “Doxazosin-related alpha1-adrenoceptor antagonists with prostate antitumor activity” (J Med Chem, 2009)
# Active and inactive are the calls of the source. The rule behind the calls is not given here.
# Tests used:
# [1] = tested on: NHDF; experiment: Cytotoxicity against human NHDF cells after 72 hrs by CellTitter-Glo luminescent cell viability assay; assay type: functional, cell-based
# [2] = molecular target: T1, Alpha-1D adrenergic receptor (Rattus norvegicus) (UniProt P23944); experiment: (§1) Antagonist activity at rat Alpha-1D adrenoceptor assessed as inhibition if norepenephrine-induced contraction of thoracic aorta; assay type: functional, tissue-based
# T1 sequence (whole entry): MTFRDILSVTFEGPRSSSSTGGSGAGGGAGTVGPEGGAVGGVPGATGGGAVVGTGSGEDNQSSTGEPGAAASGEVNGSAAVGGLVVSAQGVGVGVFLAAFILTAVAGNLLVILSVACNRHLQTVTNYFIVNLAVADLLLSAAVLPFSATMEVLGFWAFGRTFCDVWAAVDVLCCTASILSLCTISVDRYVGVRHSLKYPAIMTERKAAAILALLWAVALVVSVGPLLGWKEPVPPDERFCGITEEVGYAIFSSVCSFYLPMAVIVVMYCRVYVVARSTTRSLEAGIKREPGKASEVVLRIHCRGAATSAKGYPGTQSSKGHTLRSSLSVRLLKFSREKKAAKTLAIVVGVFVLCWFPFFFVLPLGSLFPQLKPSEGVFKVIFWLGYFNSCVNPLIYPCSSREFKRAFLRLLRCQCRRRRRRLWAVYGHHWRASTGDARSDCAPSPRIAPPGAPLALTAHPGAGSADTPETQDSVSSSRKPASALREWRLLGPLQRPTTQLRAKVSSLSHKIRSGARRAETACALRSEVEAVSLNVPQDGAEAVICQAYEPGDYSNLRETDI
# Method in brief: (§2)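 Isolated rat tissue contraction assay. The α1A response used vas deferens with (-)-noradrenaline as agonist, α1D used thoracic aorta with (-)-noradrenaline, and α1B used spleen with (-)-phenylephrine. pA2 values are means ± SEM over three antagonist concentrations, each tested at least four times. Where the Schild slope differed from unity, pKB was calculated by van Rossum at the lowest antagonist concentration giving log(CR−1) ≥0.5.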
# [3] = tested on: PC-3; experiment: Induction of apoptosis in human PC3 cells assessed as caspase 3/7 activation after 24 hrs by Caspase-Glo 3/7 assay; assay type: functional, cell-based; details: PC-3, 24 h
# [4] = tested on: NHDF; experiment: Induction of apoptosis in human NHDF cells assessed as caspase 3/7 activation after 24 hrs Caspase-Glo 3/7 assay; assay type: functional, cell-based
# [5] = tested on: DU-145; experiment: Cytotoxicity against human DU145 cells after 72 hrs by CellTitter-Glo luminescent cell viability assay; assay type: functional, cell-based; details: DU-145, 72 h
# [6] = molecular target: T2, Alpha-1B adrenergic receptor (Rattus norvegicus) (UniProt P15823); experiment: Antagonist activity at rat Alpha-1B adrenoceptor assessed as inhibition if phenylephrine-induced contraction of spleen; assay type: functional, tissue-based; method in brief: as §2
# T2 sequence (whole entry): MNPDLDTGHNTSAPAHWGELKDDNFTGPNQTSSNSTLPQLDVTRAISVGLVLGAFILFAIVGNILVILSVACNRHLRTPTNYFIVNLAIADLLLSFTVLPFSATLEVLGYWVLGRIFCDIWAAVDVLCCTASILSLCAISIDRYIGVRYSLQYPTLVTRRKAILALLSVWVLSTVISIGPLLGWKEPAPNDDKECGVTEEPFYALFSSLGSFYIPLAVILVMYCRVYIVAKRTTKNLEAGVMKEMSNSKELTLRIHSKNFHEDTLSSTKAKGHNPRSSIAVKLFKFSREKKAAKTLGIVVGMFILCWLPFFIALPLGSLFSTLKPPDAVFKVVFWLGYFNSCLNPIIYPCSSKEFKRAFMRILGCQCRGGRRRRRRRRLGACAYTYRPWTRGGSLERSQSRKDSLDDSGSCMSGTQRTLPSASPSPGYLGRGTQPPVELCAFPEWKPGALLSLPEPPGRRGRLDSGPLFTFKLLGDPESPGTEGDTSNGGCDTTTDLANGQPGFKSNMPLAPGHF
# [7] = molecular target: T3, Alpha-1A adrenergic receptor (Rattus norvegicus) (UniProt P43140); experiment: Antagonist activity at rat alpha1A adrenoceptor assessed as inhibition if norepinephrine-induced contraction of vas deference; assay type: functional; method in brief: as §2
# T3 sequence (whole entry): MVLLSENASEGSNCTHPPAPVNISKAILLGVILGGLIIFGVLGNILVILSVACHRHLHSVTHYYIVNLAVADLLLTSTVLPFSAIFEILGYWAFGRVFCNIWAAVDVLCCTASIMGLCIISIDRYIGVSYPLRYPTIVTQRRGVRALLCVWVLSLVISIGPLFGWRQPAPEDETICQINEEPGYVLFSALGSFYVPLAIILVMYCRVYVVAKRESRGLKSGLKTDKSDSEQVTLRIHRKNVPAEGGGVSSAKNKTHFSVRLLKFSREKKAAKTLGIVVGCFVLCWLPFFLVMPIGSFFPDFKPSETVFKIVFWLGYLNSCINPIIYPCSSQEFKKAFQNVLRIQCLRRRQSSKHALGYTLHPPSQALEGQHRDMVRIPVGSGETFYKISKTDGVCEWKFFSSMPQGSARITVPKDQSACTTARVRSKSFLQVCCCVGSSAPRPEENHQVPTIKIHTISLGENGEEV
# [8] = tested on: DU-145; experiment: Induction of apoptosis in human DU145 cells assessed as caspase 3/7 activation after 24 hrs Caspase-Glo 3/7 assay; assay type: functional, cell-based; details: du-145
# [9] = tested on: LNCaP; experiment: Cytotoxicity against human LNCAP cells after 72 hrs by CellTitter-Glo luminescent cell viability assay; assay type: functional, cell-based
# [10] = molecular target: T4, Alpha-1B adrenergic receptor (Homo sapiens, UniProt P35368); experiment: Displacement of [3H]prazosin from human Alpha-1B adrenoceptor expressed in CHO cells; assay type: cell-based
# T4 sequence (P35368 whole entry): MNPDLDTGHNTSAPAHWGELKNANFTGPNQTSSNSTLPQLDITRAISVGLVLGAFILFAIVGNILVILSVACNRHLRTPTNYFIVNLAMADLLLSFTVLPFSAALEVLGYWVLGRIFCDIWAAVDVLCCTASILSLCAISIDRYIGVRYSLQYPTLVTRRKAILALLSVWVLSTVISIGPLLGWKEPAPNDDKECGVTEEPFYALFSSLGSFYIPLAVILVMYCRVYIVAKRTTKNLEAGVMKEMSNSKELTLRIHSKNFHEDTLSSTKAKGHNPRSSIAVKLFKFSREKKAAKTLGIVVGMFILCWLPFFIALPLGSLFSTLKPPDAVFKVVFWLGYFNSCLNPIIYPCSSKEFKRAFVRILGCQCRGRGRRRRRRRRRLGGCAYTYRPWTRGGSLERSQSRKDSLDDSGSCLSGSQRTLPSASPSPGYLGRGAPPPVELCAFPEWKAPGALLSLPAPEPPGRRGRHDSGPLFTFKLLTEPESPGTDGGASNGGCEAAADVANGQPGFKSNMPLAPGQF
# Method in brief: (§3)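 Radioligand competition binding used [3H]prazosin on membranes of CHO cells expressing human α1a, α1b or α1d adrenoceptor. IC50 values were converted to pKi by the Cheng-Prusoff equation. Data come from two to three experiments run in triplicate, agreeing within ±20%.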
# [11] = molecular target: T5, Alpha-1D adrenergic receptor (Homo sapiens, UniProt P25100); experiment: Displacement of [3H]prazosin from human Alpha-1D adrenoceptor expressed in CHO cells; assay type: cell-based; method in brief: as §3
# T5 sequence (P25100 whole entry): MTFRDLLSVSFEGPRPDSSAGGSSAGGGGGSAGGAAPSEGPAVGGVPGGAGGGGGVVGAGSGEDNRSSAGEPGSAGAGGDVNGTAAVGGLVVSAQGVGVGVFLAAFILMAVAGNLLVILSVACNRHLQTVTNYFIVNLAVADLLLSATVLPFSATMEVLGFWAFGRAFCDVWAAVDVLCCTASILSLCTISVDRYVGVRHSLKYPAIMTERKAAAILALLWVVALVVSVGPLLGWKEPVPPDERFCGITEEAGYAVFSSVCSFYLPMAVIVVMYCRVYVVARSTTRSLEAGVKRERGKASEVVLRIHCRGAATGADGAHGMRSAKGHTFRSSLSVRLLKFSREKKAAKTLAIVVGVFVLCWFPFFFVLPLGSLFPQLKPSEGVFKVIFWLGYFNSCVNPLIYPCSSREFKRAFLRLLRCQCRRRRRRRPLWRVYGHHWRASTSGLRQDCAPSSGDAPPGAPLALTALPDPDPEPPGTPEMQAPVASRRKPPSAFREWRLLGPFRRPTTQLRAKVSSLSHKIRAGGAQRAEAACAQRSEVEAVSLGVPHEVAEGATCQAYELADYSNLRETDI
# [12] = tested on: PC-3; experiment: Cytotoxicity against human PC3 cells after 72 hrs by CellTitter-Glo luminescent cell viability assay; assay type: functional, cell-based; details: PC-3, 72 h
# [13] = molecular target: T6, Alpha-1A adrenergic receptor (Homo sapiens, UniProt P35348); experiment: Displacement of [3H]prazosin from human alpha1A adrenoceptor expressed in CHO cells; assay type: cell-based; method in brief: as §3
# T6 sequence (P35348 whole entry): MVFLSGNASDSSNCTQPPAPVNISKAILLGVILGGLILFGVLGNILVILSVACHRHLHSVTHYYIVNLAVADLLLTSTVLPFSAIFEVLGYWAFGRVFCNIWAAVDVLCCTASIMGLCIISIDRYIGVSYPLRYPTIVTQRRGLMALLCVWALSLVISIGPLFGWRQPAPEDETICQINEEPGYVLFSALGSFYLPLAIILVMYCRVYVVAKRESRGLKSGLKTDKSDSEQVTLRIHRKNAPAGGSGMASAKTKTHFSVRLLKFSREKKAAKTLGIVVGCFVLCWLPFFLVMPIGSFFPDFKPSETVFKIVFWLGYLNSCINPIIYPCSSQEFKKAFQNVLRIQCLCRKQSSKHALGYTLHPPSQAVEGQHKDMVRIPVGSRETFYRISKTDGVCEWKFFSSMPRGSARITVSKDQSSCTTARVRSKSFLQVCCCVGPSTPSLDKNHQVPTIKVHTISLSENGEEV
# [14] = tested on: LNCaP; experiment: Induction of apoptosis in human LNCAP cells assessed as caspase 3/7 activation after 24 hrs Caspase-Glo 3/7 assay; assay type: functional, cell-based; details: lncap
# [15] = molecular target: T7, Alpha-1D adrenergic receptor (Rattus norvegicus, UniProt P23944); experiment: as §1; assay type: functional, tissue-based; details: read-out: pA2 (converted); method in brief: as §2
# T7 sequence (P23944 whole entry): T1 sequence (whole entry)
# [16] = tested on: PC-3; experiment: Antitumor activity against human PC3 cells xenografted in NU/NU mouse after 21 days; assay type: functional
# Method in brief: (§4)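 Male nude mice carried subcutaneous left-flank tumors from injected PC-3 cells. Drug was given orally once daily for 21 consecutive days. There were five groups of six mice, treated and control. Tumor growth is reported as mean ± SEM, analysed by ANOVA and Student t-test against control.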
# [17] = tested on: PC-3; experiment: Induction of apoptosis in human PC3 cells xenografted in NU/NU mouse assessed as DNA fragmentation at 0.3 to 3 mg/kg by agarose gel electrophoresis; assay type: functional, organism-based
# Method in brief: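 DNA from PC-3 subcutaneous tumors of orally treated nude mice was run on an electrophoretic gel. Apoptosis was scored as a DNA ladder pattern.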
# [18] = tested on: PC-3; experiment: Antitumor activity against human PC3 cells xenografted in NU/NU mouse at 0.3 mg/kg, po after 21 days relative to control; assay type: functional; method in brief: as §4
# [19] = tested on: PC-3; experiment: Antiangiogenic activity in human PC3 cells xenografted in NU/NU mouse assessed as reduction vascularization at 1 mg/kg by immunohistochemistry; assay type: functional, organism-based; design: dose 1 mg/kg
# Method in brief: (§5)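 Vascularization of PC-3 flank tumors from nude mice dosed orally was assessed by immunohistochemistry with rat anti-mouse CD31 monoclonal antibody as endothelial marker. Doses were 0.3, 1 and 3 mg/kg.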
# [20] = tested on: PC-3; experiment: Antiangiogenic activity in human PC3 cells xenografted in NU/NU mouse assessed as reduction vascularization at 0.3 mg/kg by immunohistochemistry; assay type: functional, organism-based; design: dose 0.3 mg/kg; method in brief: as §5
# [21] = tested on: PC-3; experiment: Antiangiogenic activity in human PC3 cells xenografted in NU/NU mouse assessed as reduction vascularization at 3 mg/kg by immunohistochemistry; assay type: functional, organism-based; design: dose 3 mg/kg; method in brief: as §5
pKb [2],EC50 [3] [µM],EC50 [4] [µM],pKb [6],pKb [7],EC50 [8] [µM],Ki [10] [µM],Ki [11] [µM],Ki [13] [µM],EC50 [14] [µM],Compound,IC50 [1] [µM],IC50 [5] [µM],IC50 [9] [µM],IC50 [12] [µM],other results
8.64,10,10,8.35,8.51,10,0.000933,0.00158,0.00186,10,COc1cc2nc(N(C)CCCCCCN(C)C(=O)C3COc4ccccc4O3)nc(N)c2cc1OC (stereo not given),9.8,9.25,4.61,8.4,–
6.88,10,10,7.14,5.88,10,0.0224,0.0263,0.0813,10,COc1cc2nc(N3CCN(C(=O)C4COc5ccccc5O4)[C@H]4CCCC[C@@H]43)nc(N)c2cc1OC (relative stereo),> 10,> 10,9.75,> 10,–
–,1.86,> 10,8.3,7.21,–,0.000417,0.00017,0.00282,–,COc1cc2nc(N3CCN(C(=O)C4COc5ccccc5O4)[C@H]4CCCC[C@H]43)nc(N)c2cc1OC (relative stereo) [CYCLODOXAZOSIN],1.46,0.96,0.57,0.85,EC50 [1]: > 10 µM; Kb [15]: 0.0407 µM; Activity [16]: Dose-dependent effect; Activity [17]: Active; Activity [18]: 21%; EC50 [5]: 2.6 µM; Activity [19]: Active; EC50 [9]: 1.42 µM; Activity [20]: Active; Activity [21]: Active; EC50 [12]: 1.86 µM
